Results as given in ChEMBL document CHEMBL2203229, “Structure Activity Relationship Study of the Cleistriosides and Cleistetrosides for Antibacterial/Anticancer Activity” (ACS Med Chem Lett, 2012).
In brackets after ≈: the same amount, converted by molar mass. Activity calls are given as the source filed them. No cut-off for these calls is given here.

Assays:
BT-549 = experiment: Growth inhibition of human BT549 cells at 10 uM after 48 hrs by sulforhodamine B assay; format: functional, cell-based
HT-29 = experiment: Growth inhibition of human HT-29 cells at 10 uM after 48 hrs by sulforhodamine B assay; format: functional, cell-based
A498 = experiment: Growth inhibition of human A498 cells at 10 uM after 48 hrs by sulforhodamine B assay; format: functional, cell-based
HCT-15 = experiment: Growth inhibition of human HCT15 cells at 10 uM after 48 hrs by sulforhodamine B assay; format: functional, cell-based
SK-MEL-5 = experiment: Growth inhibition of human SK-MEL-5 cells at 10 uM after 48 hrs by sulforhodamine B assay; format: functional, cell-based
Escherichia coli [1] = experiment: Antibacterial activity against Escherichia coli K-12 BAS901 harboring genetically modified imp-4213, zab4292::Tn5 assessed as growth inhibition after 16 hrs by broth dilution method; format: functional; conditions: K-12 BAS901, 16 h
Method in brief: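 Kanamycin-resistant strain grown overnight in LB with kanamycin 50 µg/mL, diluted 10-fold, then shaken at 37 °C for 45 min–1 h (~10⁸ CFU/mL). Diluted ~1000-fold to 10⁵ CFU/mL in LB. DMSO stocks (20 mM) prepared as 4X working solutions in LB. Seven 1:2 serial dilutions mixed with equal-volume inoculum. OD600 read with shaking.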

Escherichia coli [2] = experiment: Antibacterial activity against Escherichia coli K-12 MG1655 assessed as growth inhibition after 16 hrs by broth dilution method; format: functional; conditions: K-12 substr. MG1655, 16 h
Method in brief: (§1)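 Strains grown overnight in LB, diluted 10-fold, shaken at 37 °C for 45 min–1 h (~10⁸ CFU/mL), then diluted ~1000-fold to ~10⁵ CFU/mL. Broth dilution in LB: 20 mM DMSO stocks, 1:2 serial dilutions giving seven concentrations, inoculum added 1:1. OD600 read with shaking.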

SR = experiment: Growth inhibition of human SR cells at 10 uM after 48 hrs by sulforhodamine B assay; format: functional, cell-based
[3] = Antibacterial activity against Bacillus subtilis JH642 containing trpC2 pheA1 assessed as growth inhibition after 16 hrs by broth dilution method; format: functional, Bacillus subtilis subsp. subtilis str. JH642; method in brief: as §1
RPMI-8226 = experiment: Growth inhibition of human RPMI8226 cells at 10 uM after 48 hrs by sulforhodamine B assay; format: functional, cell-based
NCI/ADR-RES = experiment: Growth inhibition of human NCI-ADR-RES cells at 10 uM after 48 hrs by sulforhodamine B assay; format: functional, cell-based
SF-539 = experiment: Growth inhibition of human SF539 cells at 10 uM after 48 hrs by sulforhodamine B assay; format: functional, cell-based
DU-145 = experiment: Growth inhibition of human DU145 cells at 10 uM after 48 hrs by sulforhodamine B assay; format: functional, cell-based
MCF7 = experiment: Growth inhibition of human MCF7 cells at 10 uM after 48 hrs by sulforhodamine B assay; format: functional, cell-based
SNB-75 = experiment: Growth inhibition of human SNB75 cells at 10 uM after 48 hrs by sulforhodamine B assay; format: functional, cell-based
NCI-H460 [4] = experiment: Cytotoxicity against human NCI-H460 cells assessed as inhibition of cell viability by MTT assay; format: functional, cell-based
Method in brief: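 NCI-H460 cells in RPMI 1640 with 10% FBS and 2 mM glutamine at 37 °C, 5% CO₂. Seeded at 10,000 cells/well for 12 h, then dosed in 1% FBS medium (DMSO below 0.1% final). MTT (10 µL of 5 mg/mL) for 4 h, formazan dissolved in DMSO for 45 min, absorbance at 562 nm. Triplicate wells, at least three runs (N = 9).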

NCI-H460 [5] = experiment: Growth inhibition of human NCI-H460 cells at 10 uM after 48 hrs by sulforhodamine B assay; format: functional, cell-based
A549 = experiment: Growth inhibition of human A549 cells at 10 uM after 48 hrs by sulforhodamine B assay; format: functional, cell-based
MDA-MB-435 = experiment: Growth inhibition of human MDA-MB-435 cells at 10 uM after 48 hrs by sulforhodamine B assay; format: functional, cell-based
CAKI-1 = experiment: Growth inhibition of human CAKI-1 cells at 10 uM after 48 hrs by sulforhodamine B assay; format: functional, cell-based
PC-3 = experiment: Growth inhibition of human PC3 cells at 10 uM after 48 hrs by sulforhodamine B assay; format: functional, cell-based
OVCAR-3 = experiment: Growth inhibition of human OVCAR3 cells at 10 uM after 48 hrs by sulforhodamine B assay; format: functional, cell-based

Row | Compound | growth inhibition (GI) (BT-549) | growth inhibition (GI) (HT-29) | growth inhibition (GI) (A498) | growth inhibition (GI) (HCT-15) | growth inhibition (GI) (SK-MEL-5) | MIC (Escherichia coli [1]) | MIC (Escherichia coli [2]) | growth inhibition (GI) (SR) | MIC [3] | growth inhibition (GI) (RPMI-8226) | growth inhibition (GI) (NCI/ADR-RES) | growth inhibition (GI) (SF-539) | growth inhibition (GI) (DU-145) | growth inhibition (GI) (MCF7) | growth inhibition (GI) (SNB-75) | IC50 (NCI-H460 [4]) | growth inhibition (GI) (NCI-H460 [5]) | growth inhibition (GI) (A549) | growth inhibition (GI) (MDA-MB-435) | growth inhibition (GI) (CAKI-1) | also measured
1 | CCCCCCCCCCCCO[C@@H]1O[C@@H](C)[C@H](O[C@@H]2O[C@@H](C)[C@H](OC(C)=O)[C@@H](O[C@@H]3O[C@@H](C)[C@H](O)[C@@H](O[C@@H]4O[C@@H](C)[C@H](O)[C@@H](O)[C@H]4O)[C@H]3OC(C)=O)[C@H]2O)[C@@H](O)[C@H]1O | inactive | inactive | inactive | inactive | inactive | 16 µM (≈ 13.7 µg/mL) | > 64 µM | inactive | 8 µM (≈ 6.84 µg/mL) | inactive | inactive | inactive | inactive | inactive | inactive | 15.4 µM | inactive | inactive | inactive | inactive | growth inhibition (GI) (PC-3): inactive; growth inhibition (GI) (OVCAR-3): inactive
2 | CCCCCCCCCCCCO[C@@H]1O[C@@H](C)[C@H](O[C@@H]2O[C@@H](C)[C@H](OC(C)=O)[C@@H](O[C@@H]3O[C@@H](C)[C@H](OC(C)=O)[C@@H](O[C@@H]4O[C@@H](C)[C@H](O)[C@@H](O)[C@H]4O)[C@H]3OC(C)=O)[C@H]2O)[C@@H](O)[C@H]1O | inactive | inactive | inactive | inactive | inactive | > 64 µM | > 64 µM | inactive | 8 µM (≈ 7.18 µg/mL) | inactive | inactive | inactive | inactive | inactive | inactive | 12.2 µM | inactive | inactive | inactive | inactive | growth inhibition (GI) (PC-3): inactive; growth inhibition (GI) (OVCAR-3): inactive
3 | CCCCCCCCCCCCO[C@@H]1O[C@@H](C)[C@H](O[C@@H]2O[C@@H](C)[C@H](OC(C)=O)[C@@H](O[C@@H]3O[C@@H](C)[C@H](O)[C@@H](O[C@@H]4O[C@@H](C)[C@H](OC(C)=O)[C@@H](O)[C@H]4O)[C@H]3OC(C)=O)[C@H]2O)[C@@H](O)[C@H]1O | inactive | inactive | inactive | inactive | inactive | 16 µM (≈ 14.4 µg/mL) | > 64 µM | inactive | 8 µM (≈ 7.18 µg/mL) | inactive | inactive | inactive | inactive | inactive | inactive | 16.5 µM | inactive | inactive | inactive | inactive | growth inhibition (GI) (PC-3): inactive; growth inhibition (GI) (OVCAR-3): inactive
